Source: ChEMBL document CHEMBL4602646, “Design, synthesis and discovery of andrographolide derivatives against Zika virus infection” (Eur J Med Chem, 2020)

Key:
[1] = tested on: Zika virus; experiment: Antiviral activity against Zika virus PRVABC-59 infected in human SNB19 cells assessed as reduction in viral titer incubated for 24 hrs by viral titer assay; format: functional, organism-based, SNB-19
In short: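 SNB-19 glioblastoma cells seeded 1 day ahead and pretreated 1 h with graded compound concentrations (final DMSO 0.1%). Infected with C6/36-derived PRVABC59 at MOI 1; supernatants taken 24 h post-infection. Virus titred by focus-forming unit assay on confluent Vero monolayers: 2 h inoculation, methylcellulose overlay for 48 h, PFA fixation, 4G2 antibody then HRP secondary, DAB–nickel, foci counted. Niclosamide reference included each run.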

[2] = tested on: SNB-19; experiment: (§1) Cytotoxicity against human SNB19 cells assessed as reduction in cell viability incubated for 24 hrs by MTT assay; format: cell-based; details: snb-19, 24 h
In short: (§2)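 MTT viability readout. Cells plated at 1.0 ×10⁴ per well overnight, then exposed to compounds, with 0.1% DMSO vehicle as control: SNB-19 for 24 h, Vero for 48 h. MTT at 0.5 mg/mL final, 4 h at 37 °C; formazan dissolved in DMSO, absorbance at 570 nm. CC₅₀ from % viability versus control; each concentration repeated 3 times independently.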

[3] = Selectivity index, ratio of CC50 for human SNB19 cells to EC50 for Zika virus PRVABC-59; format: toxicity; details: read-out: Ratio CC50/EC50
In short: (§3)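 Selectivity index taken as CC₅₀ over EC₅₀. CC₅₀ comes from MTT in Vero (48 h) or SNB-19 (24 h) cells. EC₅₀ comes from the ZIKV PRVABC59 titer-reduction assay in SNB-19 cells (MOI 1, 24 h, focus-forming units on Vero).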

[4] = tested on: Vero; experiment: (§4) Cytotoxicity against African green monkey Vero cells assessed as reduction in cell viability incubated for 48 hrs by MTT assay; format: cell-based; details: chlorocebus sabaeus, vero, 48 h; in short: as §2
[5] = Selectivity index, ratio of CC50 for African green monkey Vero cells to EC50 for Zika virus PRVABC-59; format: toxicity; details: read-out: Ratio CC50/EC50; in short: as §3
[6] = as §1; format: cell-based, SNB-19; details: SNB19 cells; in short: as §2
[7] = as §4; format: cell-based; details: chlorocebus sabaeus, Vero cells; in short: as §2
[8] = Zika virus, PRVABC-59, SNB-19, 24 h, read-out: EC50

SMILES: C=C1CC[C@@H]2[C@]3(C)COC(C)(C)O[C@@H]3CC[C@@]2(C)[C@@H]1C/C=C1/C(=O)OC[C@@H]1Oc1cccc2cccnc12
- EC50 [1, 8]: 25.9 µM
- CC50 [2]: 21.1 µM
- selectivity ratio [3]: 0.82
- CC50 [4]: 22 µM
- selectivity ratio [5]: 0.85

SMILES: C=C1CC[C@@H]2[C@](C)(COC(C)=O)[C@H](O)CC[C@@]2(C)[C@@H]1C/C=C1/C(=O)OC[C@H]1Oc1cccc2ccc(C)nc12
- EC50 ([1]; snb-19): Not Active
- CC50 at 24 h [6]: > 100 µM
- CC50 at 48 h [7]: 50.6 µM

SMILES: C=C1CC[C@@H]2[C@](C)(COC(C)=O)[C@H](O)CC[C@@]2(C)[C@@H]1C/C=C1/C(=O)OC[C@@H]1Oc1c(Cl)cc(Cl)c2cccnc12
- EC50 ([1]; snb-19): Not Active
- CC50 at 24 h [6]: 39.3 µM
- CC50 at 48 h [7]: 51.9 µM

SMILES: C=C1CC[C@@H]2[C@](C)(COC(C)=O)[C@H](O)CC[C@@]2(C)[C@@H]1C/C=C1/C(=O)OC[C@@H]1Oc1cccc2ccc(C)nc12
- EC50 ([1]; snb-19): Not Active
- CC50 at 24 h [6]: 65.9 µM
- CC50 at 48 h [7]: 46.5 µM

SMILES: C=C1CC[C@H]2[C@@](C)(CCC(=O)[C@@]2(C)COC(C)=O)[C@@H]1C/C=C1/C(=O)OC[C@@H]1Oc1c(Cl)cc(Cl)c2cccnc12
- EC50 [1, 8]: 24.6 µM
- CC50 [2]: 72 µM
- selectivity ratio [3]: 2.9
- CC50 [4]: 57.4 µM
- selectivity ratio [5]: 2.3

SMILES: C=C1CC[C@@H]2[C@](C)(CO)[C@H](O)CC[C@@]2(C)[C@@H]1C/C=C1/C(=O)OC[C@H]1Oc1ccnc2ccccc12
- EC50 [1, 8]: 11 µM
- CC50 [2]: 60.1 µM
- selectivity ratio [3]: 5.5
- CC50 at 48 h [7]: 22.8 µM
- selectivity ratio [5]: 2.1

SMILES: C=C1CC[C@H]2[C@@](C)(CCC(=O)[C@@]2(C)COC(C)=O)[C@@H]1C/C=C1/C(=O)OC[C@H]1Oc1c(Cl)cc(Cl)c2cccnc12
- EC50 ([1]; snb-19): Not Active
- CC50 at 24 h [6]: > 100 µM
- CC50 at 48 h [7]: 64.7 µM

SMILES: C=C1CC[C@H]2[C@@](C)(CCC(=O)[C@@]2(C)COC(C)=O)[C@@H]1C/C=C1/C(=O)OC[C@H]1Oc1cccc2ccc(C)nc12
- EC50 ([1]; snb-19): Not Active
- CC50 at 24 h [6]: > 100 µM
- CC50 at 48 h [7]: 72.4 µM

SMILES: C=C1CC[C@@H]2[C@](C)(COC(C)=O)[C@H](O)CC[C@@]2(C)[C@@H]1C/C=C1/C(=O)OC[C@H]1Oc1c(Cl)cc(Cl)c2cccnc12
- EC50 [1, 8]: 4.5 µM
- CC50 [2]: 88.7 µM
- selectivity ratio [3]: 19.7
- CC50 [4]: 85 µM
- selectivity ratio [5]: 18.9

SMILES: C=C1CC[C@@H]2[C@]3(C)COC(C)(C)O[C@@H]3CC[C@@]2(C)[C@@H]1C/C=C1/C(=O)OC[C@H]1Oc1c(Cl)cc(Cl)c2cccnc12
- EC50 ([1]; snb-19): Not Active
- CC50 at 24 h [6]: 63.5 µM
- CC50 at 48 h [7]: 58.6 µM

SMILES: C=C1CC[C@@H]2[C@]3(C)COC(C)(C)O[C@@H]3CC[C@@]2(C)[C@@H]1C/C=C1/C(=O)OC[C@@H]1Oc1cccc2ccc(C)nc12
- EC50 [1, 8]: 8.5 µM
- CC50 [2]: 78.4 µM
- selectivity ratio [3]: 9.2
- CC50 [4]: 55.9 µM
- selectivity ratio [5]: 6.6

SMILES: C=C1CC[C@@H]2[C@](C)(CO)[C@H](O)CC[C@@]2(C)[C@@H]1C/C=C1/C(=O)OC[C@H]1Oc1cccc2ccc(C)nc12
- EC50 ([1]; snb-19): Not Active
- CC50 at 24 h [6]: > 100 µM
- CC50 at 48 h [7]: 61.4 µM

SMILES: C=C1CC[C@@H]2[C@](C)(CO)[C@H](O)CC[C@@]2(C)[C@@H]1C/C=C1/C(=O)OC[C@@H]1Oc1cccc2ccc(C)nc12
- EC50 [1, 8]: 25.8 µM
- CC50 [2]: > 100 µM
- selectivity ratio [3]: > 3.9
- CC50 [4]: 99.8 µM
- selectivity ratio [5]: 3.9

SMILES: C=C1CC[C@@H]2[C@]3(C)COC(C)(C)O[C@@H]3CC[C@@]2(C)[C@@H]1C/C=C1/C(=O)OC[C@@H]1Oc1c(Cl)cc(Cl)c2cccnc12
- EC50 ([1]; snb-19): Not Active
- CC50 at 24 h [6]: 39.3 µM
- CC50 at 48 h [7]: 55.9 µM

SMILES: C=C1CC[C@@H]2[C@](C)(CO)[C@H](O)CC[C@@]2(C)[C@@H]1C/C=C1/C(=O)OC[C@@H]1Oc1cccc2cccnc12
- EC50 [1, 8]: 1.3 µM
- CC50 [2]: 22.7 µM
- selectivity ratio [3]: 17.5
- CC50 at 48 h [7]: 20.8 µM
- selectivity ratio [5]: 16.1

SMILES: C=C1CC[C@@H]2[C@]3(C)COC(C)(C)O[C@@H]3CC[C@@]2(C)[C@@H]1C/C=C1/C(=O)OC[C@H]1Oc1cccc2ccc(C)nc12
- EC50 [1, 8]: 16.6 µM
- CC50 [2]: 66.5 µM
- selectivity ratio [3]: 4
- CC50 [4]: 65.3 µM
- selectivity ratio [5]: 3.9

SMILES: C=C1CC[C@@H]2[C@]3(C)COC(C)(C)O[C@@H]3CC[C@@]2(C)[C@@H]1C/C=C1/C(=O)OC[C@H]1Oc1cccnc1[N+](=O)[O-]
- EC50 ([1]; snb-19): Not Active
- CC50 at 24 h [6]: 46.5 µM
- CC50 at 48 h [7]: 26.2 µM

SMILES: C=C1CC[C@H]2[C@@](C)(CCC(=O)[C@@]2(C)COC(C)=O)[C@@H]1C/C=C1/C(=O)OC[C@@H]1Oc1cccc2ccc(C)nc12
- EC50 ([1]; snb-19): Not Active
- CC50 at 24 h [6]: 51.7 µM
- CC50 at 48 h [7]: 46.7 µM

SMILES: C=C1CC[C@@H]2[C@](C)(COC(C)=O)[C@H](O)CC[C@@]2(C)[C@@H]1C/C=C1/C(=O)OC[C@@H]1Oc1cccc2cccnc12
- EC50 ([1]; snb-19): Not Active
- CC50 at 24 h [6]: 49.5 µM
- CC50 at 48 h [7]: 27.5 µM

SMILES: C=C1CC[C@@H]2[C@](C)(CO)[C@H](O)CC[C@@]2(C)[C@@H]1C/C=C1/C(=O)OC[C@H]1Oc1c(Cl)cc(Cl)c2cccnc12
- EC50 [1, 8]: 7.8 µM
- CC50 [2]: 85.2 µM
- selectivity ratio [3]: 10.9
- selectivity ratio [5]: 7.5

SMILES: C=C1CC[C@H]2[C@@](C)(CCC(=O)[C@@]2(C)COC(C)=O)[C@@H]1C/C=C1/C(=O)OC[C@@H]1Oc1cccc2cccnc12
- EC50 ([1]; snb-19): Not Active
- CC50 at 24 h [6]: 21.9 µM
- CC50 at 48 h [7]: 12.8 µM

SMILES: C=C1CC[C@@H]2[C@](C)(CO)[C@H](O)CC[C@@]2(C)[C@@H]1C/C=C1/C(=O)OC[C@H]1Oc1cccnc1[N+](=O)[O-]
- EC50 [1, 8]: 12.5 µM
- CC50 [2]: 67.7 µM
- selectivity ratio [3]: 5.4
- CC50 [4]: 37.7 µM
- selectivity ratio [5]: 3

SMILES: C=C1CC[C@@H]2[C@](C)(CO)[C@H](O)CC[C@@]2(C)[C@@H]1C/C=C1/C(=O)OC[C@@H]1Oc1ccnc2ccccc12
- EC50 ([1]; snb-19): Not Active
- CC50 at 24 h [6]: 61.2 µM
- CC50 at 48 h [7]: 20.7 µM

SMILES: C=C1CC[C@@H]2[C@](C)(CO)[C@H](O)CC[C@@]2(C)[C@@H]1C/C=C1/C(=O)OC[C@@H]1Oc1c(Cl)cc(Cl)c2cccnc12
- EC50 [1, 8]: 13.3 µM
- CC50 [2]: > 100 µM
- selectivity ratio [3]: > 7.5
- CC50 [4]: > 100 µM
- selectivity ratio [5]: > 7.5
